# Source: ChEMBL document CHEMBL1125351, “Isobenzofurans as conformationally constrained miconazole analogues with improved antifungal potency” (1992)
# Values joined by “and” are separate entries in the source; they are usually repeats but may differ in a detail not shown here. Equal values may be shown once.
# Legend:
# Candida = assay: Compound is evaluated for geometric mean of MIC values of Candida species; type: functional; set-up: unit not given beside the values
# Candida tropicalis [1] = assay: Minimum inhibitory concentration against Candida tropicalis using eagles minimum essential medium (EMEM); type: functional
# In short: (§1)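 Candida MICs in Eagle's minimum essential medium, pH 7.0. Compounds in DMSO or ethanol were serially diluted in medium, inoculated and incubated at 37 °C under CO₂. […] The summary value is the geometric mean of the MICs across strains.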
# Trichophyton rubrum = assay: Minimum inhibitory concentration against Trichophyton rubrum at a pH of 5.7 using SDB medium; type: functional
# In short: (§2)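 Dermatophyte isolates tested by serial broth dilution in SDB, pH 5.7. Compound stocks in DMSO or ethanol, incubated at 27 °C, and growth read visually at 72 h. MIC is the lowest concentration with no visible growth. The summary value is the geometric mean of the MICs across the organisms.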
# Candida albicans [2] = assay: Minimum inhibitory concentration against Candida albicans using eagles minimum essential medium (EMEM); type: functional; in short: as §1
# Candida albicans [3] = assay: Minimum inhibitory concentration against Candida albicans at a pH of 5.7 using SDB medium; type: functional
# In short: (§3)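 Broth dilution in Sabouraud dextrose broth, pH 5.7. Compounds dissolved in DMSO or ethanol, serially diluted in medium, inoculated and incubated at 27 °C. Wells read visually at 48 h. MIC is the lowest concentration giving complete growth inhibition.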
# Microsporum canis = assay: Minimum inhibitory concentration against Microsporum canis at a pH of 5.7 using SDB medium; type: functional; in short: as §2
# Epidermophyton floccosum = assay: Minimum inhibitory concentration against Epidermophyton floccosum at a pH of 5.7 using SDB medium; type: functional; in short: as §2
# Candida tropicalis [4] = assay: Minimum inhibitory concentration against Candida tropicalis at a pH of 5.7 using SDB medium; type: functional; in short: as §3
# Trichophyton benhamiae = assay: Minimum inhibitory concentration against Trichophyton mentagrophytes at a pH of 5.7 using SDB medium; type: functional, Arthroderma benhamiae; in short: as §2
# [5] = Geometric mean for the above three species of Candida, tested in EMEM medium; type: functional; in short: as §1
# Candida albicans [6] = assay: Minimum inhibitory concentration against Candida stellatoidea at a pH of 5.7 using SDB medium; type: functional; in short: as §3
# Arthrodermataceae [7] = assay: (§4) Compound is evaluated for geometric mean of MIC values of dermatophytes; type: functional; set-up: unit not given beside the values; in short: as §2
# Candida parapsilosis = assay: Minimum inhibitory concentration against Candida parapsilosis at a pH of 5.7 using SDB medium; type: functional; settings: Lodderomyces parapsilosis; in short: as §3
# Candida albicans [8] = assay: Minimum inhibitory concentration against Candida stellatoidea using eagles minimum essential medium (EMEM); type: functional; in short: as §1
# Nannizzia gypsea = assay: Minimum inhibitory concentration against Microsporum gypseum at a pH of 5.7 using SDB medium; type: functional; in short: as §2
# Cricetinae gen. sp. [9] = assay: Inhibition of Vaginal Candida (C-60 strain) infection in Hamsters, estimated as Percent Area under curve at 0.05 % concentration after 4 days of administration; type: functional, Cricetulus griseus
# In short: (§5)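 Hamster vaginal C. albicans infection (strains C43 or C60; 10 animals per compound). From day 5 post-infection, a cotton pellet holding 0.15 mL of 0.05% or 0.01% (w/w) compound in EtOH–PEG 400–glycerol (10:45:45) was inserted once daily for 4 or 8 days. Vaginal swabs were filtered and the filters cultured on SDA at 37 °C for 48 h. Read-out was the area under the % negative cultures versus time curve.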
# Cricetinae gen. sp. [10] = assay: Inhibition of Vaginal Candida (C-60 strain) infection in Hamsters, estimated as Percent Area under curve at 0.01 % concentration after 4 days of administration; type: functional, Cricetulus griseus; in short: as §5
# Cavia porcellus [11] = assay: In vivo inhibition of topical Trichophyton infection in Guinea Pig after drug administration; type: functional
# In short: (§6)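 Guinea pigs (5 per compound) infected with T. mentagrophytes D24 by swabbing a homogenate onto shaven, abraded skin. From day 4 post-infection, 0.25% (w/v) compound in EtOH–PEG 400–glycerol (10:45:45) was rubbed in topically twice daily for 10 days. Hair samples were cultured on SDA at 27 °C for up to 16 days. Read-outs were the % negative cultures and the day each animal became culture-negative.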
# Cricetinae gen. sp. [12] = assay: Inhibition of Vaginal Candida (C-60 strain) infection in Hamsters, estimated as Percent Area under curve at 0.05 % concentration after 8 days of administration; type: functional, Cricetulus griseus; in short: as §5
# Cavia porcellus [13] = organism: Cavia porcellus; assay: Lession score which is determined as number of animals minus days to become negative; type: functional; in short: as §6
# Cavia porcellus [14] = assay: In vivo inhibition of topical Trichophyton infection in Guinea Pig during drug administration; type: functional; in short: as §6
# Cricetinae gen. sp. [15] = assay: Inhibition of Vaginal Candida (C-60 strain) infection in Hamsters, estimated as Percent Area under curve at 0.25 % concentration after 4 days of administration; type: functional, Cricetulus griseus
# Cricetinae gen. sp. [16] = assay: Inhibition of Vaginal Candida (C-43 strain) infection in Hamsters, estimated as Percent Area under curve at 0.25 % concentration after 8 days of administration; type: functional, Cricetulus griseus
# Cricetinae gen. sp. [17] = assay: Inhibition of Vaginal Candida (C-60 strain) infection in Hamsters, estimated as Percent Area under curve at 0.25 % concentration after 8 days of administration; type: functional, Cricetulus griseus
# Arthrodermataceae [18] = assay: as §4; type: functional; in short: as §2
# Cricetinae gen. sp. [19] = assay: Inhibition of Vaginal Candida (C-43 strain) infection in Hamsters, estimated as Percent Area under curve at 0.05 % concentration after 8 days of administration; type: functional, Cricetulus griseus; in short: as §5
MIC (Candida tropicalis [1]),MIC (Trichophyton rubrum),MIC (Candida albicans [2]),MIC (Candida albicans [3]),MIC (Microsporum canis),MIC (Epidermophyton floccosum),MIC (Candida tropicalis [4]),MIC (Trichophyton benhamiae),MIC (Candida albicans [6]),MIC (Candida parapsilosis),MIC (Candida albicans [8]),MIC (Nannizzia gypsea),Compound,Geometric mean (Candida),Geometric mean [5],Geometric mean (Arthrodermataceae [7]),Inhibition (Cricetinae gen. sp. [10]),also measured
0.25 µg/mL,8 µg/mL,0.25 µg/mL,> 64 µg/mL,4 µg/mL,0.25 µg/mL,> 64 µg/mL,8 µg/mL,> 64 µg/mL,4 µg/mL,0.25 µg/mL,32 µg/mL,Clc1ccc(CC2(Cn3ccnc3)OCc3ccccc32)cc1 (stereo not drawn),>78,0.25,4.6,–,–
< 0.031 µg/mL,16 µg/mL,< 0.031 µg/mL,> 64 µg/mL,2 µg/mL,–,64 µg/mL,0.5 µg/mL,> 64 µg/mL,0.25 µg/mL,< 0.031 µg/mL,–,Fc1ccc(C2(Cn3ccnc3)OCc3ccccc32)c(F)c1 (stereo not drawn),48,< 0.02,2.5,69%,Inhibition (Cricetinae gen. sp. [9]): 88%
< 0.031 µg/mL,0.25 µg/mL,< 0.031 µg/mL,64 µg/mL,1 µg/mL,< 0.031 µg/mL,64 µg/mL,0.125 µg/mL,64 µg/mL,2 µg/mL,< 0.031 µg/mL,1 µg/mL,Clc1ccc(C2(Cn3ccnc3)OCCc3ccccc32)cc1 (stereo not drawn),51,< 0.02,<0.22,–,–
0.125 µg/mL,16 µg/mL,0.25 µg/mL,64 µg/mL,16 µg/mL,< 0.031 µg/mL,64 µg/mL,16 µg/mL,64 µg/mL,8 µg/mL,0.25 µg/mL,64 µg/mL,c1ccc(C2(Cn3ccnc3)OCc3ccccc32)cc1 (stereo not drawn),48,0.2,<5.2,–,–
–,–,–,–,–,–,–,–,–,–,–,–,Clc1ccccc1C(c1ccccc1)(c1ccccc1)n1ccnc1 [CLOTRIMAZOLE],–,–,–,–,Culture negative (Cavia porcellus [11]): 87%; Inhibition (Cricetinae gen. sp. [12]): 34%; Lesion score (Cavia porcellus [13]): 5; Culture negative (Cavia porcellus [14]): 75%
0.125 µg/mL,2 µg/mL,0.25 µg/mL,64 µg/mL,4 µg/mL,0.063 µg/mL,64 µg/mL,2 µg/mL,64 µg/mL,16 µg/mL,0.25 µg/mL,16 µg/mL,c1ccc(C2(Cn3ccnc3)SCc3ccccc32)cc1 (stereo not drawn),53,0.19,–,–,Geometric mean (Arthrodermataceae [18]): 1.7
< 0.031 µg/mL,1 µg/mL,< 0.031 µg/mL,64 µg/mL,1 µg/mL,< 0.031 µg/mL,64 µg/mL,1 µg/mL,32 µg/mL,1 µg/mL,< 0.031 µg/mL,4 µg/mL,Clc1ccc(C2(Cn3cncn3)OCc3ccccc32)cc1 (stereo not drawn),16,< 0.02,<0.57,–,–
1 µg/mL,8 µg/mL,< 0.031 µg/mL,64 µg/mL,0.5 µg/mL,–,8 µg/mL,0.5 µg/mL,64 µg/mL,< 0.031 µg/mL,< 0.031 µg/mL,–,Clc1ccc(C2(Cn3ccnc3)OCc3ccc(Cl)cc32)c(Cl)c1 (stereo not drawn),<15,< 0.031,1.3,26%,Inhibition (Cricetinae gen. sp. [9]): 64%
0.063 µg/mL,< 0.031 µg/mL,0.25 µg/mL,32 µg/mL,1 µg/mL,< 0.031 µg/mL,32 µg/mL,< 0.031 µg/mL,16 µg/mL,< 0.031 µg/mL,0.125 µg/mL,8 µg/mL,c1ccc(-c2ccc(C3(Cn4ccnc4)OCc4ccccc43)cc2)cc1 (stereo not drawn),7.2,0.16,–,–,–
< 0.031 µg/mL,< 0.031 µg/mL,< 0.031 µg/mL,32 µg/mL,< 0.031 µg/mL,0.063 µg/mL,32 µg/mL,< 0.031 µg/mL,32 µg/mL,< 0.031 µg/mL,< 0.031 µg/mL,0.5 µg/mL,Clc1ccc(C2(Cn3ccnc3)OCc3ccccc32)c(Cl)c1 (stereo not drawn),7.2,< 0.02,<0.04,78%,Inhibition (Cricetinae gen. sp. [9]): 94%
0.125 µg/mL,2 µg/mL,< 0.031 µg/mL,16 µg/mL,2 µg/mL,< 0.031 µg/mL,16 µg/mL,2 µg/mL,32 µg/mL,0.25 µg/mL,< 0.031 µg/mL,4 µg/mL,Clc1ccc(C2(Cn3ccnc3)OCc3ccccc32)cc1 (stereo not drawn),7.2,< 0.03,<0.86,30%,Culture negative (Cavia porcellus [11]): 87%; Inhibition (Cricetinae gen. sp. [9]): 88%; Inhibition (Cricetinae gen. sp. [12]): 88%; Inhibition (Cricetinae gen. sp. [19]): 89%; Lesion score (Cavia porcellus [13]): 3 and >2; Culture negative (Cavia porcellus [14]): 90%
–,64 µg/mL,–,> 64 µg/mL,> 64 µg/mL,8 µg/mL,> 64 µg/mL,> 64 µg/mL,> 64 µg/mL,32 µg/mL,–,> 64 µg/mL,OC1OC(Cn2cncn2)(c2ccc(Cl)cc2)c2ccccc21 (stereo not drawn),–,–,>54,–,–
2 µg/mL,8 µg/mL,2 µg/mL,8 µg/mL,8 µg/mL,–,8 µg/mL,8 µg/mL,4 µg/mL,4 µg/mL,2 µg/mL,16 µg/mL,Clc1ccc(C2(Cn3ccnc3)OCc3c(Cl)cc(Cl)cc32)c(Cl)c1 (stereo not drawn),4.9,2,9.5,–,Inhibition (Cricetinae gen. sp. [19]): <30%

Compound,MIC (Candida tropicalis [1]),MIC (Trichophyton rubrum),MIC (Candida albicans [2]),MIC (Candida albicans [3]),MIC (Microsporum canis),MIC (Epidermophyton floccosum),MIC (Candida tropicalis [4]),MIC (Trichophyton benhamiae),MIC (Candida albicans [6]),MIC (Candida parapsilosis),MIC (Candida albicans [8]),MIC (Nannizzia gypsea),Geometric mean (Candida),Geometric mean [5],Geometric mean (Arthrodermataceae [7]),Inhibition (Cricetinae gen. sp. [10]),also measured
Clc1ccc(COC(Cn2ccnc2)c2ccc(Cl)cc2Cl)c(Cl)c1 (stereo not drawn) [MICONAZOLE],0.125 µg/mL,< 0.031 µg/mL,0.25 µg/mL,8 µg/mL,< 0.031 µg/mL,< 0.031 µg/mL,4 µg/mL,< 0.031 µg/mL,8 µg/mL,< 0.031 µg/mL,0.125 µg/mL,1 µg/mL,<1.8,0.18,<0.03,33%,Culture negative (Cavia porcellus [11]): 60%; Inhibition (Cricetinae gen. sp. [15]): 63%; Inhibition (Cricetinae gen. sp. [16]): 69%; Inhibition (Cricetinae gen. sp. [17]): 63%; Culture negative (Cavia porcellus [14]): 20%
